Each structure is given as a SMILES string. pIC50: −log10 of the molar value.

This experiment has as its system Radical scavenging activity. The experiment can be described thus: Antioxidant activity assessed as DPPH radical scavenging activity after 30 mins by microplate reader. In kind it is functional. To be noted: for pIC50: read-out: IC50. Put shortly: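 Modified Mensor method. Sample in absolute MeOH at several concentrations mixed 1:1 with 0.06 mM DPPH in MeOH (100 μL each). Absorbance read at 510 nm at exactly 30 min, then percent inhibition calculated. IC50 taken as the concentration scavenging 50% of DPPH radicals. Triplicate runs. Rutin and Trolox used as reference standards.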
(In general: Loss of DPPH colour is used to gauge radical scavenging.)

Turning to `Oc1ccc(Cc2ccc(O)cc2)cc1`, the IC50 (in general, the concentration at which inhibition is half-maximal) is more than 200 µg/mL.

As for `OC[C@H]1O[C@@H](OCc2ccccc2)[C@H](O)[C@@H](O)[C@@H]1O`, the pIC50 (as a rule, the IC50 on a negative log10 scale, so that one unit is a factor of ten) was 3.65.

Take `O=C(/C=C/c1ccc(O)cc1)O[C@@H]1C[C@](O)(C(=O)O)C[C@@H](OC(=O)/C=C/c2ccc(O)c(O)c2)[C@H]1O`: the pIC50 is 4.24.

Turning to `COc1ccc(-c2cc(=O)c3c(O)cc(O[C@@H]4O[C@H](CO[C@@H]5O[C@@H](C)[C@H](O)[C@@H](O)[C@H]5O)[C@@H](O)[C@H](O)[C@H]4O[C@@H]4O[C@H](CO)[C@@H](O)[C@H](O)[C@H]4O[C@@H]4O[C@H](CO)[C@@H](O)[C@H](O)[C@H]4O)cc3o2)cc1`, the IC50 is more than 200 µg/mL.

On to `COc1ccc(-c2cc(=O)c3c(O)cc(O[C@@H]4O[C@H](CO[C@@H]5O[C@@H](C)[C@H](O)[C@@H](O)[C@H]5O)[C@@H](O)[C@H](O)[C@H]4O[C@@H]4O[C@H](CO)[C@@H](O)[C@H](OC(C)=O)[C@H]4O[C@@H]4O[C@H](CO)[C@@H](O)[C@H](O)[C@H]4O)cc3o2)cc1`, for which the IC50 is more than 200 µg/mL.

Take `COc1ccc(-c2cc(=O)c3c(O)cc(O[C@@H]4O[C@H](CO[C@@H]5O[C@@H](C)[C@H](O)[C@@H](O)[C@H]5O)[C@@H](O)[C@H](O)[C@H]4O[C@@H]4O[C@H](COC(C)=O)[C@@H](O)[C@H](O)[C@H]4O[C@@H]4O[C@H](CO)[C@@H](O)[C@H](O)[C@H]4O)cc3o2)cc1`: the IC50 was more than 200 µg/mL.

With `COc1ccc(-c2cc(=O)c3c(O)cc(O[C@@H]4O[C@H](CO[C@@H]5O[C@@H](C)[C@H](O)[C@@H](O)[C@H]5O)[C@@H](O)[C@H](O)[C@H]4O[C@@H]4O[C@H](COC(C)=O)[C@@H](O)[C@H](O)[C@H]4O[C@@H]4O[C@H](CO)[C@@H](O)[C@H](O)[C@H]4O)cc3o2)cc1O`, the IC50 is more than 200 µg/mL.

`CC(=O)OC[C@H]1O[C@@H](O[C@H]2[C@H](Oc3cc(O)c4c(=O)cc(-c5ccc(O)cc5)oc4c3)O[C@H](CO[C@@H]3O[C@@H](C)[C@H](O)[C@@H](O)[C@H]3O)[C@@H](O)[C@@H]2O)[C@H](O[C@@H]2O[C@H](CO)[C@@H](O)[C@H](O)[C@H]2O)[C@@H](O)[C@@H]1O`: the IC50 is more than 200 µg/mL.

With `COc1ccc(-c2cc(=O)c3c(O)cc(O[C@@H]4O[C@H](CO[C@@H]5O[C@@H](C)[C@H](O)[C@@H](O)[C@H]5O)[C@@H](O)[C@H](O)[C@H]4O[C@@H]4O[C@H](CO)[C@@H](O)[C@H](O)[C@H]4O[C@@H]4O[C@H](CO)[C@@H](O)[C@H](O)[C@H]4O)cc3o2)cc1O`, the IC50 was more than 200 µg/mL.

For the compound `C[C@@H]1O[C@@H](OC[C@H]2O[C@@H](OCc3ccccc3)[C@H](O)[C@@H](O)[C@@H]2O)[C@H](OC(=O)/C=C/c2ccc(O)cc2)[C@H](O)[C@H]1O`, the IC50 was more than 200 µg/mL.

As for `C[C@@H]1O[C@@H](OC[C@H]2O[C@@H](OCc3ccccc3)[C@H](O)[C@@H](O)[C@@H]2O)[C@H](OC(=O)/C=C\c2ccc(O)cc2)[C@H](O)[C@H]1O`, the IC50 was more than 200 µg/mL.

Take `C[C@@H]1O[C@@H](OC[C@H]2O[C@@H](OCc3ccccc3)[C@H](O)[C@@H](O)[C@@H]2O)[C@H](O)[C@H](O)[C@H]1OC(=O)/C=C/c1ccc(O)cc1`: the IC50 is more than 200 µg/mL.

As to `C[C@@H]1O[C@@H](OC[C@H]2O[C@@H](Oc3ccc(COC(=O)c4ccccc4)cc3)[C@H](O)[C@@H](O)[C@@H]2O)[C@H](O)[C@H](O)[C@H]1O`, the IC50 was more than 200 µg/mL.

With `CC(O)(CC(=O)O)CC(=O)OCc1ccc(O[C@@H]2O[C@H](CO)[C@@H](O)[C@H](O)[C@H]2O)cc1` (stereo partly specified), the IC50 was more than 200 µg/mL.

Take `COc1cc([C@H]2Oc3c(OC)cc(CCCO)cc3[C@@H]2CO)ccc1O[C@@H]1O[C@H](CO)[C@@H](O)[C@H](O)[C@H]1O`: the IC50 was more than 200 µg/mL.

For `O=C(O)/C=C\c1ccc(O)cc1`, the IC50 is more than 200 µg/mL.

On to `O=C(/C=C/c1ccc(O)c(O)c1)O[C@@H]1C[C@](O)(C(=O)O)C[C@@H](OC(=O)/C=C/c2ccc(O)c(O)c2)[C@H]1O`, for which the negative logarithm of the IC50 (pIC50) is 4.49.

With `O=C(/C=C/c1ccc(O)c(O)c1)O[C@@H]1[C@H](O)C[C@@](O)(C(=O)O)C[C@H]1OC(=O)/C=C/c1ccc(O)c(O)c1`, the pIC50 is 4.54.

Turning to `COc1cc([C@H]2Oc3c(OC)cc(CCCO)cc3[C@@H]2CO[C@@H]2O[C@H](CO)[C@@H](O)[C@H](O)[C@H]2O)ccc1O`, the pIC50 is 3.55.

`O=Cc1ccc(O)cc1` [4-HYDROXYBENZALDEHYDE]: the IC50 is more than 200 µg/mL.

As for `O=c1c(O[C@@H]2O[C@H](CO)[C@@H](O)[C@H](O)[C@H]2O)c(-c2ccc(O)cc2)oc2cc(O)cc(O)c12` [ASTRAGALIN], the IC50 is more than 200 µg/mL.

`O=C(/C=C/c1ccc(O)c(O)c1)O[C@@H]1C[C@](O)(C(=O)O)C[C@@H](O)[C@H]1O` [CHLOROGENIC ACID]: the pIC50 is 4.34.

With `C=CCc1ccc(O[C@@H]2O[C@H](CO)[C@@H](O)[C@H](O)[C@H]2O)c(OC)c1` [CITRUSIN C], the pIC50 is 3.48.

Take `O=C(O)/C=C/c1ccc(O)cc1` [COUMARIC ACID]: the IC50 was more than 200 µg/mL.

On to `COc1cc(/C=C/C(=O)O)ccc1O` [FERULATE], for which the pIC50 was 4.20.

For `C[C@@H]1O[C@@H](OC[C@H]2O[C@@H](OCc3ccccc3)[C@H](O)[C@@H](O)[C@@H]2O)[C@H](O)[C@H](O)[C@H]1O` [HYDRANGEIFOLIN I], the IC50 was more than 200 µg/mL.

As for `O=c1c(O[C@@H]2O[C@H](CO)[C@@H](O)[C@H](O)[C@H]2O)c(-c2ccc(O)c(O)c2)oc2cc(O)cc(O)c12` [ISOQUERCETIN], the pIC50 is 4.22.

Consider `COC(=O)/C=C/c1ccc(O)cc1` [METHYL P-HYDROXYCINNAMATE], for which the IC50 was more than 200 µg/mL.

With `O=C(O)[C@H]1O[C@@H](Oc2c(-c3ccc(O)c(O)c3)oc3cc(O)cc(O)c3c2=O)[C@H](O)[C@@H](O)[C@@H]1O` [QUERCETIN GLUCURONIDE], the pIC50 is 4.43.

Consider `C[C@@H]1O[C@@H](OC[C@H]2O[C@@H](Oc3c(-c4ccc(O)c(O)c4)oc4cc(O)cc(O)c4c3=O)[C@H](O)[C@@H](O)[C@@H]2O)[C@H](O)[C@H](O)[C@H]1O` [RUTIN], for which the pIC50 is 4.41.

In the case of `Cc1c(C)c2c(c(C)c1O)CCC(C)(C(=O)O)O2` (stereo unspecified) [TROLOX], the pIC50 was 4.59.

The record behind these values is ChEMBL document CHEMBL2331388, “Flavone tetraglycosides and benzyl alcohol glycosides from the Mongolian medicinal plant Dracocephalum ruyschiana” (J Nat Prod, 2013).
